Measurements taken from ChEMBL document CHEMBL5331111, “Synthetic Biology Facilitates Semisynthetic Development of Type V Glycopeptide Antibiotics Targeting Vancomycin-Resistant Enterococcus” (J Med Chem, 2023).
Values after ≈ are worked out from the molar mass of the structure shown.

Legend:
Format in all cases: functional
Staphylococcus aureus = experiment: Antibacterial activity against Staphylococcus aureus ATCC 33591 assessed as reduction in bacterial growth by Mueller-Hinton broth based assay
Outline: (§1)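 Broth MIC by standard procedure in Mueller-Hinton broth, for both B. subtilis 168 and S. aureus ATCC 33591.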

[1] = system: Mycolicibacterium smegmatis; experiment: Antimycobacterial activity against Mycobacterium smegmatis MC2 155 assessed as inhibition of bacterial growth measured after 2 days by resazurin dye based analysis; conditions: MC2 155, 48 h, time 2 day
Outline: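 Strains grown in 7H9 broth with 0.2% glycerol, 10% OADC and 0.05% Tween-80. Inoculum was about 5 × 10^5 CFU/mL, checked by plating on 7H10/OADC agar to be 3–8 × 10^5. Read at 2 days for M. smegmatis and 7 days for M. tuberculosis H37Ra, M. bovis and M. avium. Resazurin 30 μg/mL was then added for one further day. Values are averages of at least two experiments.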

Enterococcus faecium = experiment: Antibacterial activity against vancomycin-resistant Enterococcus faecium ATCC 700221 assessed as inhibition of bacterial growth by Mueller-Hinton broth based assay
Enterococcus faecalis = experiment: Antibacterial activity against vancomycin-resistant Enterococcus faecalis ATCC 51299 assessed as inhibition of bacterial growth by Mueller-Hinton broth based assay
Bacillus subtilis = experiment: Antibacterial activity against Bacillus subtilis 168 assessed as reduction in bacterial growth by Mueller-Hinton broth based assay; outline: as §1

Structure (SMILES) | MIC (Staphylococcus aureus) [µg/mL] | MIC [1] [µg/mL] | MIC (Enterococcus faecium) [µg/mL] | MIC (Enterococcus faecalis) [µg/mL] | MIC (Bacillus subtilis) [µg/mL]
CN1C(=O)[C@@H]2NC(=O)[C@@H]3NC(=O)[C@@H](c4ccc(O)cc4)NC(=O)[C@H](NC(=O)C(Nc4ccc(B(O)O)cc4)c4ccc(O)cc4)Cc4c[nH]c5cc(ccc45)-c4cc3cc(c4O)Oc3ccc(cc3)C[C@H]1C(=O)N[C@@H](C(=O)O)c1ccc(O)c(c1)Oc1ccc2cc1 (stereo not given in full) | 8 (≈ 6.45 µM) | > 128 | 8 (≈ 6.45 µM) | 8 (≈ 6.45 µM) | 1 (≈ 0.806 µM)
CN1C(=O)[C@@H]2NC(=O)[C@@H]3NC(=O)[C@@H](c4ccc(O)cc4)NC(=O)[C@H](NC(=O)C(Nc4cc(Cl)cc(Cl)c4Cl)c4ccc(O)cc4)Cc4c[nH]c5cc(ccc45)-c4cc3cc(c4O)Oc3ccc(cc3)C[C@H]1C(=O)N[C@@H](C(=O)O)c1ccc(O)c(c1)Oc1ccc2cc1 (stereo not given in full) | 4 (≈ 3.08 µM) | > 128 | 16 (≈ 12.3 µM) | 8 (≈ 6.15 µM) | 4 (≈ 3.08 µM)
CN[C@H](CC(C)C)C(=O)N[C@H]1C(=O)N[C@@H](CC(N)=O)C(=O)N[C@H]2C(=O)N[C@H]3C(=O)N[C@H](C(=O)N[C@H](C(=O)O)c4cc(O)cc(O)c4-c4cc3ccc4O)[C@H](O)c3ccc(c(Cl)c3)Oc3cc2cc(c3O[C@@H]2O[C@H](CO)[C@@H](O)[C@H](O)[C@H]2O[C@H]2C[C@](C)(N)[C@H](O)[C@H](C)O2)Oc2ccc(cc2Cl)[C@H]1O [VANCOMYCIN] | – | 4 (≈ 2.76 µM) | > 128 | 32 (≈ 22.1 µM) | 0.5 (≈ 0.345 µM)
CN1C(=O)[C@@H]2NC(=O)[C@@H]3NC(=O)[C@@H](c4ccc(O)cc4)NC(=O)[C@H](NC(=O)C(Nc4cccc(F)c4F)c4ccc(O)cc4)Cc4c[nH]c5cc(ccc45)-c4cc3cc(c4O)Oc3ccc(cc3)C[C@H]1C(=O)N[C@@H](C(=O)O)c1ccc(O)c(c1)Oc1ccc2cc1 (stereo not given in full) | 16 (≈ 13 µM) | > 128 | 16 (≈ 13 µM) | 16 (≈ 13 µM) | 8 (≈ 6.49 µM)
CNCCNC(=O)[C@@H]1NC(=O)[C@@H]2Cc3ccc(cc3)Oc3cc4cc(c3O)-c3ccc5c(c[nH]c5c3)C[C@@H](NC(=O)C(N)c3ccc(O)cc3)C(=O)N[C@H](c3ccc(O)cc3)C(=O)N[C@H]4C(=O)N[C@@H](C(=O)N2C)c2ccc(cc2)Oc2cc1ccc2O (stereo not given in full) | – | 0.5 (≈ 0.425 µM) | 1 (≈ 0.849 µM) | 4 (≈ 3.4 µM) | –
CN(C)CCCNCCCNC(=O)[C@@H]1NC(=O)[C@@H]2Cc3ccc(cc3)Oc3cc4cc(c3O)-c3ccc5c(c[nH]c5c3)C[C@@H](NC(=O)Cc3ccc(O)cc3)C(=O)N[C@H](c3ccc(O)cc3)C(=O)N[C@H]4C(=O)N[C@@H](C(=O)N2C)c2ccc(cc2)Oc2cc1ccc2O | > 128 | 1 (≈ 0.802 µM) | 2 (≈ 1.6 µM) | 16 (≈ 12.8 µM) | 8 (≈ 6.41 µM)
CN1C(=O)[C@@H]2NC(=O)[C@@H]3NC(=O)[C@@H](c4ccc(O)cc4)NC(=O)[C@H](NC(=O)C(Nc4cccc(-c5ccc(F)cc5)c4)c4ccc(O)cc4)Cc4c[nH]c5cc(ccc45)-c4cc3cc(c4O)Oc3ccc(cc3)C[C@H]1C(=O)N[C@@H](C(=O)O)c1ccc(O)c(c1)Oc1ccc2cc1 (stereo not given in full) | > 128 | > 128 | 16 (≈ 12.4 µM) | 16 (≈ 12.4 µM) | > 128
CN1C(=O)[C@@H]2NC(=O)[C@@H]3NC(=O)[C@@H](c4ccc(O)cc4)NC(=O)[C@H](NC(=O)C(Nc4ccsc4)c4ccc(O)cc4)Cc4c[nH]c5cc(ccc45)-c4cc3cc(c4O)Oc3ccc(cc3)C[C@H]1C(=O)N[C@@H](C(=O)O)c1ccc(O)c(c1)Oc1ccc2cc1 (stereo not given in full) | 4 (≈ 3.32 µM) | > 128 | 8 (≈ 6.65 µM) | 4 (≈ 3.32 µM) | 1 (≈ 0.831 µM)
CN1C(=O)[C@@H]2NC(=O)[C@@H]3NC(=O)[C@@H](c4ccc(O)cc4)NC(=O)[C@H](NC(=O)C(NCCS(=O)(=O)O)c4ccc(O)cc4)Cc4c[nH]c5cc(ccc45)-c4cc3cc(c4O)Oc3ccc(cc3)C[C@H]1C(=O)N[C@@H](C(=O)OCCS(=O)(=O)O)c1ccc(O)c(c1)Oc1ccc2cc1 (stereo not given in full) | > 128 | – | > 128 | > 128 | –
CN1C(=O)[C@@H]2NC(=O)[C@@H]3NC(=O)[C@@H](c4ccc(O)cc4)NC(=O)[C@H](NC(=O)C(Nc4ccccn4)c4ccc(O)cc4)Cc4c[nH]c5cc(ccc45)-c4cc3cc(c4O)Oc3ccc(cc3)C[C@H]1C(=O)N[C@@H](C(=O)O)c1ccc(O)c(c1)Oc1ccc2cc1 (stereo not given in full) | – | – | 16 (≈ 13.4 µM) | 16 (≈ 13.4 µM) | 4 (≈ 3.34 µM)
CN1C(=O)[C@@H]2NC(=O)[C@@H]3NC(=O)[C@@H](c4ccc(O)cc4)NC(=O)[C@H](NC(=O)C(NC(=O)OC(C)(C)C)c4ccc(O)cc4)Cc4c[nH]c5cc(ccc45)-c4cc3cc(c4O)Oc3ccc(cc3)C[C@H]1C(=O)N[C@@H](C(=O)O)c1ccc(O)c(c1)Oc1ccc2cc1 (stereo not given in full) | – | – | 16 (≈ 13.1 µM) | – | –
CCCCNC(C(=O)N[C@@H]1Cc2c[nH]c3cc(ccc23)-c2cc3cc(c2O)Oc2ccc(cc2)C[C@H]2C(=O)N[C@@H](C(=O)O)c4ccc(O)c(c4)Oc4ccc(cc4)[C@@H](NC(=O)[C@@H]3NC(=O)[C@@H](c3ccc(O)cc3)NC1=O)C(=O)N2C)c1ccc(O)cc1 (stereo not given in full) | 16 (≈ 13.6 µM) | – | – | – | –
CN1C(=O)[C@@H]2NC(=O)[C@@H]3NC(=O)[C@@H](c4ccc(O)cc4)NC(=O)[C@H](NC(=O)C(NCCCCCCB(O)O)c4ccc(O)cc4)Cc4c[nH]c5cc(ccc45)-c4cc3cc(c4O)Oc3ccc(cc3)C[C@H]1C(=O)N[C@@H](C(=O)OCCCCCCB(O)O)c1ccc(O)c(c1)Oc1ccc2cc1 (stereo not given in full) | – | – | – | 64 (≈ 46.5 µM) | –
CN(C)CCCNC(=O)[C@@H]1NC(=O)[C@@H]2Cc3ccc(cc3)Oc3cc4cc(c3O)-c3ccc5c(c[nH]c5c3)C[C@@H](NC(=O)C(N)c3ccc(O)cc3)C(=O)N[C@H](c3ccc(O)cc3)C(=O)N[C@H]4C(=O)N[C@@H](C(=O)N2C)c2ccc(cc2)Oc2cc1ccc2O (stereo not given in full) | – | – | 2 (≈ 1.66 µM) | – | –
CCCCCCCCCCCNC(C(=O)N[C@@H]1Cc2c[nH]c3cc(ccc23)-c2cc3cc(c2O)Oc2ccc(cc2)C[C@H]2C(=O)N[C@@H](C(=O)O)c4ccc(O)c(c4)Oc4ccc(cc4)[C@@H](NC(=O)[C@@H]3NC(=O)[C@@H](c3ccc(O)cc3)NC1=O)C(=O)N2C)c1ccc(O)cc1 (stereo not given in full) | 16 (≈ 12.5 µM) | – | – | 4 (≈ 3.14 µM) | –
CN1C(=O)[C@@H]2NC(=O)[C@@H]3NC(=O)[C@@H](c4ccc(O)cc4)NC(=O)[C@H](NC(=O)Cc4ccc(O)cc4)Cc4c[nH]c5cc(ccc45)-c4cc3cc(c4O)Oc3ccc(cc3)C[C@H]1C(=O)N[C@@H](C(=O)NCCC[N+]1(C)CCCC1)c1ccc(O)c(c1)Oc1ccc2cc1 | > 128 | 1 | 8 | – | –
CN1C(=O)[C@@H]2NC(=O)[C@@H]3NC(=O)[C@@H](c4ccc(O)cc4)NC(=O)[C@H](NC(=O)C(NCCO)c4ccc(O)cc4)Cc4c[nH]c5cc(ccc45)-c4cc3cc(c4O)Oc3ccc(cc3)C[C@H]1C(=O)N[C@@H](C(=O)OCCO)c1ccc(O)c(c1)Oc1ccc2cc1 (stereo not given in full) | 32 (≈ 26.5 µM) | 16 (≈ 13.2 µM) | – | – | –
CCCCCCCCNC(C(=O)N[C@@H]1Cc2c[nH]c3cc(ccc23)-c2cc3cc(c2O)Oc2ccc(cc2)C[C@H]2C(=O)N[C@@H](C(=O)O)c4ccc(O)c(c4)Oc4ccc(cc4)[C@@H](NC(=O)[C@@H]3NC(=O)[C@@H](c3ccc(O)cc3)NC1=O)C(=O)N2C)c1ccc(O)cc1 (stereo not given in full) | – | – | – | 8 (≈ 6.49 µM) | –
